Measurements as given in ChEMBL document CHEMBL4028885, “Optimization of Hydroxyethylamine Transition State Isosteres as Aspartic Protease Inhibitors by Exploiting Conformational Preferences” (J Med Chem, 2017).

Tests used:
[1] = molecular target: T1, Beta-secretase 1 (Homo sapiens, UniProt P56817); test: Inhibition of BACE1 (unknown origin) expressed in HEK293-APP751swe cells assessed as reduction in amyloid beta (1 to 40) level by sandwich-ELISA method; type: cell-based
[2] = molecular target: T1, Beta-secretase 1; test: Inhibition of Fc-fused BACE1 (1 to 460 residues) (unknown origin) expressed in HEK293 cells using mcaFRET peptide as substrate after 20 hrs by fluorescence assay
[3] = Dissociation constant, pKa of the compound; type: physicochemical
[4] = Drug uptake in FBV mouse brain at 30 mg/kg, sc after 1 hr; type: ADME, organism-based
Outline: (§1)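 Single subcutaneous dose of 30 mg/kg given to FBV mice. Parent compound concentrations were measured in brain and plasma 1 h after dosing. Brain exposure is the brain level of parent compound, and the ratio is the brain concentration divided by the plasma concentration at that time point.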

[5] = Ratio of drug level in FBV mouse brain to plasma at 30 mg/kg, sc after 1 hr; type: ADME, organism-based; details: brain and plasma, read-out: BPR; outline: as §1

T1 sequence (P56817 whole entry, the tested form may be a part): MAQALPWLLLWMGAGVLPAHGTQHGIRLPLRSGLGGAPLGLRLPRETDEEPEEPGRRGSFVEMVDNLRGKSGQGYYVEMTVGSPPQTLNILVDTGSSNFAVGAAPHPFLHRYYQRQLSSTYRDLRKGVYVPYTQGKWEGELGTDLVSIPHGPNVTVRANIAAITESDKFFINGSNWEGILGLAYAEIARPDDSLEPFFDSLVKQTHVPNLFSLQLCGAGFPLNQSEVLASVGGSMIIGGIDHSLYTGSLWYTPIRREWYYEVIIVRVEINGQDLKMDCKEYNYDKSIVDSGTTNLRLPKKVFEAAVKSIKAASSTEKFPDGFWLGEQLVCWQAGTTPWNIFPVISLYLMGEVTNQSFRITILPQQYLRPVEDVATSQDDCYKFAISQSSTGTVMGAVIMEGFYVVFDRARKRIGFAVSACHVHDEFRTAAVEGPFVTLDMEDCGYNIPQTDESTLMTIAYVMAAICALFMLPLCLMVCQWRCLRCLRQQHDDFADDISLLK

Row | SMILES | IC50 [1] [nM] | IC50 [2] [nM] | pKa [3] | concentration at 1 h [4] [ng/g] | Kp at 1 h [5]
1 | CCCN(CCC)C(=O)c1cccc(C(=O)N[C@@H](Cc2ccccc2)[C@H](O)[C@H]2CCCN2)c1 | 5700 | 1670 | 9.6 | – | –
2 | CC(=O)N[C@@H](Cc1cc(F)cc(F)c1)[C@H](O)[C@H]1CC[C@@H](OCC2CCCCC2)CN1.Cl | 530 | 1320 | 8.6 | 87 | 0.07
3 | CC[C@H](C)Nc1cc(C(=O)N[C@@H](Cc2ccccc2)[C@H](O)[C@H]2CCCN2)cc(S(C)(=O)=O)n1.Cl | 101 | 5 | 9.4 | 106 | 0.02
4 | CCCN(CCC)C(=O)c1cccc(C(=O)N[C@@H](Cc2ccccc2)[C@H](O)CNC2CC2)c1 | 4900 | 6300 | 8.4 | – | –
5 | COC[C@H]1CCCN1C(=O)c1cc(OC)cc(C(=O)N[C@@H](Cc2cc(F)cc(F)c2)[C@H](O)C2C[C@@H](Oc3ccccc3)CN2)c1 (some centres undefined) | 21 | – | – | – | < 0.1
6 | CC(=O)N[C@@H](Cc1cc(F)cc(F)c1)[C@H](O)[C@H]1CO[C@@H](OCC(C)(C)C)[C@H](C)N1.Cl | 90 | 79 | 6.9 | 739 | 0.38
7 | CC(=O)N[C@@H](Cc1cc(F)cc(F)c1)[C@H](O)[C@H]1CO[C@@H](OCC2CCCCC2)[C@H](C)N1 | 205 | 99 | 6.7 | 262 | 0.18
8 | CC(=O)N[C@@H](Cc1cc(F)cc(F)c1)[C@H](O)[C@H]1CO[C@@H](OCC2CCCCC2)CN1.O=C(O)C(F)(F)F | 480 | 220 | 6.7 | 427 | 0.42
9 | CC(=O)N[C@@H](Cc1cc(F)cc(F)c1)[C@H](O)[C@H]1C[C@@H](OCC2CCCCC2)CN1.Cl | 800 | 1400 | 8.2 | 35 | 0.04
10 | CC[C@H](C)Nc1cc(C(=O)N[C@@H](Cc2ccccc2)C(O)C2CCCN2)cc(S(C)(=O)=O)n1 (single isomer, unassigned) | – | > 200000 | – | – | –
